Compound activity as filed in PubChem.
ARFGAP1 inh: inhibits rat ARF GTPase activating protein 1; Q62848; AID 651572; Arfgap1-stimulated ARF1 GTP hydrolysis, GDP FP detection; inhibition, % at 16.5 µM; 360,000 compounds, 0.26% hits;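 active = inhibition above a per-plate limit, mean inhibition of low control wells plus 3 SD, cut at about 25% in these data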
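Material: truncated rat Arfgap1 GAP domain; Incubation: compound-enzyme preincubation 20 min, reaction 120 min, detection 60 min, 25 °C; Read-out: percent inhibition of Arfgap1-stimulated GTP hydrolysis; Technique: FP, GDP Alexa 633 tracer displaced from anti-GDP antibody, 620/688 nm; Controls: No-Arfgap1 wells (100%) versus DMSO full-reaction wells (0%); Replication: single well per compound.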
ASAP1 GAP inh: inhibitors of human ASAP1 ArfGAP activity; ASAP1-stimulated ARF1 GTP hydrolysis, GDP FP detection; inhibition, % at 16.5 µM; 360,000 compounds, 0.19% hits; AID 624377; in the data active = inhibition above about 25%
Target sequence (Q9ULH1 325-724 limits assumed): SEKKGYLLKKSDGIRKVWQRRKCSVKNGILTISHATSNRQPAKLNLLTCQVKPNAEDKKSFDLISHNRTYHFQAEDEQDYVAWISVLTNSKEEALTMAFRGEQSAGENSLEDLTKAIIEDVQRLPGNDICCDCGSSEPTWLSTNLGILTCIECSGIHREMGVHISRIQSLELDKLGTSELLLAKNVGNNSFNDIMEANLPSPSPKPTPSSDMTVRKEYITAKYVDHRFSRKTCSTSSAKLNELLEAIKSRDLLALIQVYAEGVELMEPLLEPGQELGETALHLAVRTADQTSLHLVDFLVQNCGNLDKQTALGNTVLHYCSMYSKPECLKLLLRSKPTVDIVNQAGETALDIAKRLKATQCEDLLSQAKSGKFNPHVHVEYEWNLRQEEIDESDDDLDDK
UHRF1 MBD2 ctr: UHRF1 methyl-DNA binding inhibition | 370,000 compounds, 0.75% hits | UHRF1 binding to methylated oligo, TR-FRET | Q96T88 | inhibition, % at 4.4 µM; in the data active = inhibition above about 21%;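 also: UHRF1 SRA domain binding a hemimethylated CpG hairpin DNA probe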
MBD2 DNA inh: blocks human MBD2 binding to methylated DNA. TR-FRET, MBD2 binding to methylated oligonucleotide. inhibition, % at 4.4 µM. AID 686964. Q9UBB5. 370,000 compounds, 0.31% hits; in the data active = inhibition above about 13%
TDP2 absorb: blocks human TDP2 phosphodiesterase activity; 370,000 compounds, 0.34% hits; O95551; AID 720702; inhibition, % at 12.8 µM; recombinant TDP2, T5PNP hydrolysis, p-nitrophenol absorbance 415 nm;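 active = inhibition above the mean of all tested compounds plus 3 SD, set per campaign, cut at about 25% in these data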
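System – recombinant human TDP2 · Amount – 120 nM TDP2 per well · Buffer or medium – Mg2+-containing Tris-HCl buffer, pH 7.5 · Reagent – T5PNP substrate, 5 mM · Dosing – 12.8 µM single point, 1% DMSO · Incubation – 2 h at 37 °C · Measured by – epi absorbance · Read-out basis – percent inhibition · Benchmarks – high control without enzyme, low control DMSO plus TDP2 · Repeats – singlicate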
LEDGF integ inh: blocks HIV-1 LEDGF/p75-dependent DNA integration; TR-FRET IN-LEDGF/p75 DNA integration, Eu/Cy5; 370,000 compounds, 0.64% hits; inhibition, % at 3.7 µM;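 active = inhibition above the screen-wide mean plus 3 SD, cut at about 13% in these data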;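 also: signal is the Cy5 over europium emission ratio at 671 and 618 nm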
Each line names hits and unclear results; the compound was inactive in the other large screens. In the library only some 2% were active in any assay of this set; here they are far more common.

O=C(O)c1sccc1Oc1ccc(NS(=O)(=O)c2cccc(F)c2)cc1	UHRF1 MBD2 ctr 31
Cc1ccc(CNC(=O)c2ccc(N3CCC4(CC3)CC(c3ccccc3)=NO4)c([N+](=O)[O-])c2)cc1	UHRF1 MBD2 ctr 21.9
COC(=O)/C=C1\SC(=NC(=O)c2ccc(C)cc2)NC1=O	none
O=C(O)c1cc([N+](=O)[O-])ccc1NCCc1ccccc1	UHRF1 MBD2 ctr 25.1
CCOC(=O)c1[nH]c(C)c(C(=O)OCc2c(C)noc2C)c1C	UHRF1 MBD2 ctr 22.2
CCN(Cc1ccccc1)C(=O)CCCN1C(=O)COc2ccc(C)cc21	none (no result: ARFGAP1 inh, ASAP1 GAP inh)
CCOC(=O)CSc1nc2sc(C)c(C)c2c(=O)n1C	none
Cc1ccc(SC2CCN(C(=O)C3CCC(=O)N(C4CC4)C3)CC2)cc1 (centres undefined)	UHRF1 MBD2 ctr 22.2
Cn1c(C(=O)N2CCCC(C(=O)NCc3cccs3)C2)cc2sccc21 (centres undefined)	none
CN(C)Cc1cn(-c2cccc(-c3noc4c3C(=O)N(CC(=O)N3CCOCC3)CC4)c2)nn1	none (no result: ARFGAP1 inh, ASAP1 GAP inh)
CC1(c2ccccc2)CC(=O)N(c2ccc(NC(=O)c3ccccn3)cc2Cl)C1=O (centres undefined)	none (no result: ARFGAP1 inh, ASAP1 GAP inh)
CC(=O)N1CCN(c2cc(-c3ccco3)nc3cc(-c4ccccc4)nn23)CC1	none (no result: ARFGAP1 inh, ASAP1 GAP inh)
CCOC(=O)Cc1csc(NC(=O)c2c(C)noc2C)n1	UHRF1 MBD2 ctr 24.0
CNC(=O)c1cccc2cccc(Sc3ccccc3C(=O)O)c12	UHRF1 MBD2 ctr 29.0
CCc1c(C(=O)C(C)O)c2n3c1CCC[C@@H]3CC2 (some centres undefined)	none (no result: ARFGAP1 inh, ASAP1 GAP inh)
COC(=O)c1cc(C(C)c2c[nH]c3ccccc23)n2ccccc12 (centres undefined)	none (no result: ARFGAP1 inh, ASAP1 GAP inh)
Cc1ccc(S(=O)(=O)N2CCC(C(=O)OCc3ccccc3)CC2)cc1C	none
Clc1ccc(OCCN2CCOCC2)cc1Cl	none
CCOC(=O)c1c2ccc(OCC(=O)N/N=C/c3ccc(C)cc3)cc2n2ccccc12	none
COC(=O)CSc1nn(-c2ccc(F)cc2)c(=S)s1	UHRF1 MBD2 ctr 21.4
c1ccc(-c2cc(NCCN3CCCCC3)c3ccccc3n2)cc1	UHRF1 MBD2 ctr 21
CC(NC(=O)C(=S)N1CCN(C)CC1)c1ccccc1 (centres undefined)	UHRF1 MBD2 ctr 21
Cc1ccc(S(=O)(=O)N(C)C[C@H]2Oc3cc(C#CC4CCCC4)ccc3S(=O)(=O)N([C@H](C)CO)C[C@H]2C)cc1	UHRF1 MBD2 ctr 21.5
CCOc1ccc(C(=O)Nc2ccc3c(c2)OCO3)cc1OCC	UHRF1 MBD2 ctr 25
CC(C)[C@H](NC(=O)OCc1ccccc1)C(=O)N[C@@H](Cc1ccccc1)C1(O)CN(C)C(C(=O)NCc2ccccn2)CO1 (some centres undefined)	none (no result: ARFGAP1 inh, ASAP1 GAP inh)
O=C(O)c1ccc(/C=C2/SC(=S)N(Cc3ccccc3)C2=O)cc1	none
CC(=O)N1N=C(c2ccco2)CC1c1ccc(Cl)o1 (centres undefined)	UHRF1 MBD2 ctr 32.9
CN(C(=S)Nc1ccc(Oc2ccccc2)cc1)c1ccc(O)cc1	none
COc1ccc(NC(=S)N2CCC(C(=O)c3ccc(C)cc3)CC2)c(OC)c1	UHRF1 MBD2 ctr 26
CSC1SCC2C(=O)N(C)C(C(C)C)C(=O)OCC(NC(=O)c3cnc4ccccc4n3)C(=O)NC(C)C(=O)N(C)C1C(=O)N(C)C(C(C)C)C(=O)OCC(NC(=O)c1cnc3ccccc3n1)C(=O)NC(C)C(=O)N2C (centres undefined)	MBD2 DNA inh 95.1
CCCCOC(=O)Nc1ccc(S(=O)(=O)Nc2onc(C)c2C)cc1	UHRF1 MBD2 ctr 21
Cc1ccc(C(=O)Nc2nc(-c3cc(Cl)sc3Cl)cs2)cc1	UHRF1 MBD2 ctr 23.1
CCCCCCCCNC(=O)C1CSCCS(=O)(=O)N1Cc1ccc(F)cc1 (centres undefined)	none (no result: ARFGAP1 inh, ASAP1 GAP inh)
CCOC(=O)c1ccc(NC2=CC(=O)C(=O)c3ccccc32)cc1	none
Cc1ccc(-n2c(SCC(=O)c3ccccc3Cl)nnc2-c2cnccn2)cc1	none (no result: ARFGAP1 inh, ASAP1 GAP inh)
